Assay results taken from PMC6287304 (Antiviral Chemistry & Chemotherapy, 2018).
Read-outs that look alike come from different tables or passages of the source.

Assays:
Assay type in all cases: biochemical
[1] = target: T1, DNA pol α (Homo sapiens, UniProt P09884); assay: DNA polymerase inhibition, DNA pol α; conditions: read-out: IC50 DNA pol α dGTP; calf thymus DNA, radiolabeled [3H]dGTP
T1 sequence (P09884 1-1462): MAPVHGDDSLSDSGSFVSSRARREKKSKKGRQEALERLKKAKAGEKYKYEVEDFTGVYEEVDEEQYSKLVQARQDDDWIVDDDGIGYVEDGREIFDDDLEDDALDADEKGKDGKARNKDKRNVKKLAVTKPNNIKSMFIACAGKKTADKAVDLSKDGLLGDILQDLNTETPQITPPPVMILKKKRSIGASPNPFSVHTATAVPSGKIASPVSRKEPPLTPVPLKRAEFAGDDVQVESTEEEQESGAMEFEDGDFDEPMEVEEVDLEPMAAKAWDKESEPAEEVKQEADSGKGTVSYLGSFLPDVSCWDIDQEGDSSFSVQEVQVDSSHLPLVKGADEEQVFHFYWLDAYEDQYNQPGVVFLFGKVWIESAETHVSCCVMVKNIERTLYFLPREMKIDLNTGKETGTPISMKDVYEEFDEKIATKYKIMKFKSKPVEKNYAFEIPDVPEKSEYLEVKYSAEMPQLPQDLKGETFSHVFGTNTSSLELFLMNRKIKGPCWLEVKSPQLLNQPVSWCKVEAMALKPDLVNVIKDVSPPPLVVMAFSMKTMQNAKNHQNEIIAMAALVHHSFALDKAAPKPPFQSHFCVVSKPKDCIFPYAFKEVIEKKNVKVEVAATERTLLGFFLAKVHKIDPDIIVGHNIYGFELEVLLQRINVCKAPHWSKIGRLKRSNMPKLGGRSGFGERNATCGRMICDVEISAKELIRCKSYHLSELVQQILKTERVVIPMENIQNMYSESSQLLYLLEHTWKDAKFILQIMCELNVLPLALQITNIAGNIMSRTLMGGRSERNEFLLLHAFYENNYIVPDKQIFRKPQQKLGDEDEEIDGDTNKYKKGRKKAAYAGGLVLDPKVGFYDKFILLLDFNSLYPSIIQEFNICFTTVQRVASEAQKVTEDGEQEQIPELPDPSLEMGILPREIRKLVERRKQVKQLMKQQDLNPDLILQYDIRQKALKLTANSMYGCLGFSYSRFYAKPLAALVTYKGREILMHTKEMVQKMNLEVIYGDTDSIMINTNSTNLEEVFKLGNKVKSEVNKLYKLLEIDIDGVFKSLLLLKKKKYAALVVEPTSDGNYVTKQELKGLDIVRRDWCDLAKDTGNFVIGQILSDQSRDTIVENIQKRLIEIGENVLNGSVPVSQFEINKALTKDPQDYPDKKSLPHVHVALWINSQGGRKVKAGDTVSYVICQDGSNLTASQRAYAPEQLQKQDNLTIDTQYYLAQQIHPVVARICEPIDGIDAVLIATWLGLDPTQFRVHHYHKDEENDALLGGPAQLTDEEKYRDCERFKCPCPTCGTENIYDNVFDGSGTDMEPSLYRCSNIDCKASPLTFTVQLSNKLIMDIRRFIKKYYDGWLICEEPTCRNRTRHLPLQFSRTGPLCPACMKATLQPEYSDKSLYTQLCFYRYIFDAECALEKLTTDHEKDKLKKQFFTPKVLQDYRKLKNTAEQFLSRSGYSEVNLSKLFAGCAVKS

[2] = target: T2, HCMV DNA pol (Human cytomegalovirus, UniProt P08546); assay: DNA polymerase inhibition, HCMV DNA pol; conditions: calf thymus DNA
T2 sequence (P08546 1-1242): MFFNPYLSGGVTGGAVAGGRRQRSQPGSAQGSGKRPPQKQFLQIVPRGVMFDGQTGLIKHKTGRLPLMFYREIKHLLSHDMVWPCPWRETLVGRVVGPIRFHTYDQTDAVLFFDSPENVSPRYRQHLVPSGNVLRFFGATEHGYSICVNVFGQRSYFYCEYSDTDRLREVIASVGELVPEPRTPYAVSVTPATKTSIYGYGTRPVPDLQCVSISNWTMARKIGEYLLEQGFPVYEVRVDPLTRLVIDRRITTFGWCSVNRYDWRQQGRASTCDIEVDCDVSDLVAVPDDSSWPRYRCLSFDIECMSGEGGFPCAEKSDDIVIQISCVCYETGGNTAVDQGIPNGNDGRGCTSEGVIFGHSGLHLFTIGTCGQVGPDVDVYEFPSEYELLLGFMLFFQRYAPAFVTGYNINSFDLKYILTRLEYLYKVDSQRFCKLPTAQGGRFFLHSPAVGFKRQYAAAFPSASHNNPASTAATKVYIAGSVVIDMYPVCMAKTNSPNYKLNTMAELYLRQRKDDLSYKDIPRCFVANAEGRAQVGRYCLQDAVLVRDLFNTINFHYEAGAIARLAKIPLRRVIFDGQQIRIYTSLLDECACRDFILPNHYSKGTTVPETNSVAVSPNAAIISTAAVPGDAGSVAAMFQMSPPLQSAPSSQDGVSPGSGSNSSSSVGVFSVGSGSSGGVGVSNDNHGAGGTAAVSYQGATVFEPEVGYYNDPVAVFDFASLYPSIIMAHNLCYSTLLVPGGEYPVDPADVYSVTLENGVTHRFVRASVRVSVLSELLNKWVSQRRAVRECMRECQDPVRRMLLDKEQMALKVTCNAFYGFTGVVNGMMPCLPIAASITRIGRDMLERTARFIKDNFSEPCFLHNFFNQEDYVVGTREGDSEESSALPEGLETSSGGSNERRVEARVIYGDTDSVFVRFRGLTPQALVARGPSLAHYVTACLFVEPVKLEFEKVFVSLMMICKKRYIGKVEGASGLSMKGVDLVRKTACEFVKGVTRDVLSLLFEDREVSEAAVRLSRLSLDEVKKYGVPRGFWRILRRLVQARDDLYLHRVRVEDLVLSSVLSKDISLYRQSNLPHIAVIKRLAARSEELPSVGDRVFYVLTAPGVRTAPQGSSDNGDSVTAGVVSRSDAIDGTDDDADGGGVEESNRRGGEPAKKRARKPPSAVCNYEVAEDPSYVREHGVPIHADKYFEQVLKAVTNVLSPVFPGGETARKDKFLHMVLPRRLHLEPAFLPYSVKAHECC
Summary of the method: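 Recombinant or source enzyme not specified. HCMV DNA polymerase reaction uses activated calf thymus DNA as template/primer, 100 uM of each of three unlabeled dNTPs, and 0.5 uM rate-limiting tritium-labeled dNTP ([3H]dGTP or [3H]dTTP, as competitive substrate). The diphosphate form of the test compound is added in serial dilutions, up to 100 uM.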

[3] = target: DNA pol β (Homo sapiens, UniProt P06746); assay: DNA polymerase inhibition, DNA pol β; conditions: read-out: IC50 DNA pol β dGTP; calf thymus DNA, radiolabeled [3H]dGTP

## O=C(O)P(=O)(O)O [PFA pyrophosphate]
[1]
  IC50: 56 ± 12 µM
[2]; read-out: IC50 HCMV DNA pol dGTP, radiolabeled [3H]dGTP
  IC50: 7 ± 0.7 µM
[2]; read-out: IC50 HCMV DNA pol dTTP, radiolabeled [3H]dTTP
  IC50: 9.4 ± 6 µM
[3]
  IC50: > 100 µM
